In publication PMC3580954 (Biopolymers, 2013):
Numbering of substitutions follows the chain as printed. Residues, ends and D or L forms follow the SMILES beside them.

Key:
Format in all cases: cell-based
Settings in all cases: SD
W^2.71A PrRP receptor = biological target: T1, W^2.71A PrRP receptor (Homo sapiens, UniProt P49683, W127A); assay: IP accumulation assay, W^2.71A receptor mutant
T1 sequence (P49683 1-370 W127A): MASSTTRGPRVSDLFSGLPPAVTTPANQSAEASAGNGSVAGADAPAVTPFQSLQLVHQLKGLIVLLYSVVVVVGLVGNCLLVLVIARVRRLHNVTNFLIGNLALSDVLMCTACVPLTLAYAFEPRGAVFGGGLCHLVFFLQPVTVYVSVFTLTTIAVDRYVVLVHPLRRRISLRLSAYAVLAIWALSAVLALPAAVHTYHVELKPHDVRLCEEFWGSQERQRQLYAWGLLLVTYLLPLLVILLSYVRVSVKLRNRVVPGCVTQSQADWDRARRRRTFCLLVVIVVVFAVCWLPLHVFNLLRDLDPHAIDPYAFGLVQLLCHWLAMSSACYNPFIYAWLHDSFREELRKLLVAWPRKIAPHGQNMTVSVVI
In short: (§1)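 COS-7 cells were transiently transfected with 0.4 µg plasmid of human PrRP receptor or its site-directed mutant, C-terminally fused to EYFP. One day after transfection and 16 h before stimulation, cells were labelled with 2 µCi/mL [³H]myo-inositol. They were then stimulated with increasing peptide concentrations for 1 h at 37°C in DMEM with 10 mM LiCl, and lysed in 0.1 M NaOH. IP was separated by anion exchange and counted by scintillation. EC50 came from concentration-response curves; runs were in duplicate, repeated ≥2 times.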

R^2.69A PrRP receptor = biological target: T2, R^2.69A PrRP receptor (Homo sapiens, UniProt P49683, R125A); assay: IP accumulation assay, R^2.69A receptor mutant
T2 sequence (P49683 1-370 R125A): T1 sequence (P49683 1-370 W127A) with R125A, A127W

Y^2.64A PrRP receptor = biological target: T3, Y^2.64A PrRP receptor (Homo sapiens, UniProt P49683, Y120A); assay: IP accumulation assay, Y^2.64A receptor mutant
T3 sequence (P49683 1-370 Y120A): T1 sequence (P49683 1-370 W127A) with Y120A, A127W
In short: as §1

E^2.67A PrRP receptor = biological target: T4, E^2.67A PrRP receptor (Homo sapiens, UniProt P49683, E123A); assay: IP accumulation assay, E^2.67A receptor mutant
T4 sequence (P49683 1-370 E123A): T1 sequence (P49683 1-370 W127A) with E123A, A127W

F^2.73A PrRP receptor = biological target: T5, F^2.73A PrRP receptor (Homo sapiens, UniProt P49683, F129A); assay: IP accumulation assay, F^2.73A receptor mutant
T5 sequence (P49683 1-370 F129A): T1 sequence (P49683 1-370 W127A) with A127W, F129A

wt hPrRP receptor = biological target: T6, wt hPrRP receptor (Homo sapiens, UniProt P49683); assay: Signal transduction
T6 sequence (P49683 1-370): T1 sequence (P49683 1-370 W127A) with A127W
In short: as §1

F^2.66A PrRP receptor = biological target: T7, F^2.66A PrRP receptor (Homo sapiens, UniProt P49683, F122A); assay: IP accumulation assay, F^2.66A receptor mutant
T7 sequence (P49683 1-370 F122A): T1 sequence (P49683 1-370 W127A) with F122A, A127W

EC50 (W^2.71A PrRP receptor): 593 ± 78 nM | EC50 (R^2.69A PrRP receptor): 4.2 ± 2.5 nM | EC50 (Y^2.64A PrRP receptor): 50 ± 7.5 nM | EC50 (E^2.67A PrRP receptor): 7.2 ± 3.4 nM | EC50 (F^2.73A PrRP receptor): 4.4 ± 2 nM | EC50 (wt hPrRP receptor): 2.2 ± 0.3 nM | EC50 (F^2.66A PrRP receptor): 6.2 ± 3.3 nM
Structure (SMILES): CC[C@H](C)[C@H](NC(=O)CNC(=O)[C@H](CCCNC(=N)N)NC(=O)[C@H](CO)NC(=O)[C@H](C)NC(=O)[C@H](Cc1ccc(O)cc1)NC(=O)[C@H](Cc1c[nH]c2ccccc12)NC(=O)[C@H](C)NC(=O)[C@@H]1CCCN1C(=O)[C@H](CC(N)=O)NC(=O)[C@@H](NC(=O)[C@H](CC(=O)O)NC(=O)[C@@H]1CCCN1C(=O)[C@@H](N)[C@@H](C)O)[C@@H](C)CC)C(=O)N[C@@H](CCCNC(=N)N)C(=O)N1CCC[C@H]1C(=O)N[C@H](C(=O)NCC(=O)N[C@@H](CCCNC(=N)N)C(=O)N[C@@H](Cc1ccccc1)C(N)=O)C(C)C [PrRP20] (H-TPDINPAWYASRGIRPVGRF-NH2)
